Active and inactive are the calls of the source. No cut-off for these calls is given here.
How the values were obtained:
[1] = (§1) Inhibition of TPA-stimulated melanogenesis in mouse Mel-Ab cells at 100 uM after 4 days; format: functional; settings: 96 h
[2] = Antioxidant activity assessed as inhibition of lipid peroxidation after 48 hrs by ferric thiocyanate assay; format: functional
In short: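 Lipid peroxidation run in an emulsified system with antioxidant at 90 µM final, 50 °C in the dark for 48 h. Ferric thiocyanate read-out: absorbance at 500 nm 3 min after colour development. Trolox as positive control. Triplicate, mean with standard error.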

[3] = target: T1, Tyrosinase (Agaricus bisporus) (UniProt O42713); assay: Inhibition of mushroom tyrosinase using L-DOPA substrate at 50 to 100 uM incubated for 10 mins
T1 sequence (whole entry): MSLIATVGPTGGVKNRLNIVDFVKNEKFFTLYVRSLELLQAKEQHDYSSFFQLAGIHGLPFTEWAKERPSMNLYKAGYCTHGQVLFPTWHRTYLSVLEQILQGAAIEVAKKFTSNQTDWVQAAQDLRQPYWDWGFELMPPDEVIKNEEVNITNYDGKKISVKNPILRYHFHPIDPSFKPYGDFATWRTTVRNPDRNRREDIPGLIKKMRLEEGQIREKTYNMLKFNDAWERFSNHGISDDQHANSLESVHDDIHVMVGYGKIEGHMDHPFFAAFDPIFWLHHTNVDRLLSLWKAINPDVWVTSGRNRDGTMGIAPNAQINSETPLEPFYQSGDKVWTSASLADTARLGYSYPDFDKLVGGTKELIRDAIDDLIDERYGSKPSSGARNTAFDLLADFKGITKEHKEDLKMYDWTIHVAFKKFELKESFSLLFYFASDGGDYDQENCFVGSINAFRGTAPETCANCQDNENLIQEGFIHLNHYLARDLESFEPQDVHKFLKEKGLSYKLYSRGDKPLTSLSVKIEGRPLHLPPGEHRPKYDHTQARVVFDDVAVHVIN
In short: (§2)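 Mushroom tyrosinase (25 µL of 100 µg/mL aqueous solution) added to 0.1 M phosphate buffer pH 6.8, 2.5 mM L-DOPA (stock), water and inhibitor in DMSO. Incubated 25 °C for 10 min, absorbance at 475 nm. %inhibition = (1−A/B)×100 against a DMSO-only reference. Single-point tests at 50 or 100 µM; kojic acid as reference. Triplicate, mean with standard error.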

[4] = Toxicity against mouse Mel-Ab cells at 100 uM by CCK-8 assay
[5] = test system: Radical scavenging activity; assay: Antioxidant activity assessed as DPPH radical scavenging activity by UV/Visible spectrophotometry; format: functional
In short: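 DPPH in methanol; antioxidant:DPPH molar ratio 0.25 for caffeic/dihydrocaffeic acids and their conjugates, 0.50 for p-coumaric, ferulic, sinapic acids and their conjugates. 10 min at 25 °C, absorbance at 516 nm. %RSA = (1−A/B)×100, B = methanol in place of sample. Triplicate, mean with standard error.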

[6] = target: T2, Tyrosinase (Agaricus bisporus, UniProt O42713); assay: Inhibition of mushroom tyrosinase using L-DOPA substrate incubated for 10 mins
T2 sequence (O42713 whole entry): T1 sequence (whole entry)

[7] = test system: Mel-Ab; assay: as §1; format: functional
[8] = target: T1, Tyrosinase (Agaricus bisporus); assay: Inhibition of mushroom tyrosinase using L-DOPA substrate at 100 uM incubated for 10 mins; in short: as §2

inhibition [3] | SMILES | inhibition [2] | Activity [4] | Activity [5] | other results
inactive | COc1cc(/C=C/C(=O)N2CCCC2C(=O)NO)cc(OC)c1O (centres undefined) | Active | Non-toxic | Active | inhibition at 100 µM [1]: 30%
– | NC(=O)C(Cc1ccccc1)NC(=O)OCc1cc(=O)c(O)co1 (centres undefined) | – | – | – | IC50 [6]: 4.2 µM
Active | O=C(/C=C/c1ccc(O)c(O)c1)NC(Cc1ccccc1)C(=O)NO (centres undefined) | Active | Non-toxic | – | inhibition [7]: Active; IC50 [6]: 4.9 µM
inactive | COc1cc(/C=C/C(=O)NC(Cc2ccccc2)C(=O)NO)cc(OC)c1O (centres undefined) | Active | Non-toxic | – | inhibition at 100 µM [1]: 30%
– | O=C(O)/C=C/c1ccc(O)c(O)c1 [CAFFEIC ACID] | – | Toxic | – | –
Active | O=C(/C=C/c1ccc(O)cc1)NC(Cc1ccccc1)C(=O)NO (centres undefined) | inactive | – | inactive | –
inactive | COc1cc(/C=C/C(=O)O)ccc1O | – | – | Active | –
– | CC(=O)NC(Cc1ccccc1)C(=O)NO (centres undefined) | – | – | – | inhibition [8]: 6%
inactive | O=C(NO)C1CCCN1C(=O)CCc1ccc(O)c(O)c1 (centres undefined) | inactive | – | – | –
– | CC(=O)N1CCCC1C(=O)NO (centres undefined) | – | – | – | inhibition [8]: 5%
inactive | COc1cc(/C=C/C(=O)NC(Cc2ccccc2)C(=O)NO)ccc1O (centres undefined) | Active | Non-toxic | Active | inhibition [7]: inactive
– | OC[C@H]1O[C@@H](Oc2ccc(O)cc2)[C@H](O)[C@@H](O)[C@@H]1O | – | – | – | inhibition [7]: Active
– | O=C(O)/C=C/c1ccc(O)cc1 | inactive | – | inactive | –
– | O=C(O)CCc1ccc(O)c(O)c1 | inactive | – | – | –
Active | O=C(NO)C1CCCN1C(=O)/C=C/c1ccc(O)c(O)c1 (centres undefined) | Active | Non-toxic | Active | inhibition at 100 µM [1]: 30%
inactive | O=C(CCc1ccc(O)c(O)c1)NC(Cc1ccccc1)C(=O)NO (centres undefined) | inactive | – | – | –
inactive | COc1cc(/C=C/C(=O)O)cc(OC)c1O | – | – | – | –
Active | O=C(NO)C1CCCN1C(=O)/C=C/c1ccc(O)cc1 (centres undefined) | inactive | – | inactive | –
inactive | COc1cc(/C=C/C(=O)N2CCCC2C(=O)NO)ccc1O (centres undefined) | Active | Non-toxic | Active | –

Source: ChEMBL document CHEMBL2331432, “Synthesis and dual biological effects of hydroxycinnamoyl phenylalanyl/prolyl hydroxamic acid derivatives as tyrosinase inhibitor and antioxidant” (Bioorg Med Chem Lett, 2013)
